Assay outcomes: PubChem, Broad Institute
SUMO Mot1 rescue = SUMOylation pathway inhibition by Mot1-301 growth rescue; S. cerevisiae Mot1-301 growth rescue, ATP luminescence, 38.5C; percent above DMSO median, 100 means doubled; growth rescue, % at 18.8 µM; actives 1% (n = 320,000); AID 2716;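 active = every valid replicate shows activation above 250% relative to neutral control wells; inactive = the rest, any valid replicate at or below 250%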
Cneo AK release = causes C. neoformans cell lysis | lysis activity, % at 15 µM | adenylate kinase release luminescence, 4 h; normalised: neutral wells 0, clomiphene wells 100 | AID 651654 | actives 0.2% (n = 360,000);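 active = mean lysis activity across replicates of at least 80%, whatever share of replicates individually reach that level; inactive = mean lysis activity below 80%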
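Assay system: Cryptococcus neoformans yeast cells / Dosing: single-point compound dose / Timing: 4 h at 37 °C static, read 1 h later / Measured by: luminescence of released adenylate kinase using an AK detection reagent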
C2C12 statin = suppression of simvastatin myotoxicity; C2C12 myotubes + simvastatin, ATP luminescence, 48 h; scaled: DMSO 0, geranylgeraniol control 100; rescue of ATP level, % at 7.49 µM; actives 0.78% (n = 330,000);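 active = mean ATP rescue above about 67%, or every replicate alone reaching that limit, limit read from the data, passing the limit was not always enough; inconclusive = no clear call, values can overlap the other calls; inactive = mean under the limit and some replicate under it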;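 note: myotubes were challenged with 10 µM simvastatin during compound exposure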
Large screens that a line does not name were inactive. Hits are enriched below; roughly 1.5% of the tested compounds scored in any of these assays.

C[C@H](NC(=O)C[C@@H]1CC[C@@H](NC(=O)C2CCOCC2)[C@H](CO)O1)c1ccccc1	none (no result: SUMO Mot1 rescue)
COc1ccc(CN(C)C(=O)c2ccc(COc3ccccc3)cc2)c(OC)c1	none
COc1ccc(CN(C)C[C@H]2OCCCC[C@H](C)Oc3ccc(NC(=O)NC4CCCCC4)cc3C(=O)N([C@H](C)CO)C[C@@H]2C)cc1	none (no result: SUMO Mot1 rescue, C2C12 statin)
C[C@H]1CN([C@@H](C)CO)C(=O)c2cccc(N(C)C)c2O[C@@H]1CN(C)Cc1ccc(Cl)c(Cl)c1	C2C12 statin 95 (no result: SUMO Mot1 rescue)
C[C@@H]1CN([C@@H](C)CO)S(=O)(=O)c2ccc(C3=CCCC3)cc2O[C@H]1CN(C)Cc1ccccc1F	none (no result: SUMO Mot1 rescue)
Cc1ccc(S(=O)(=O)N2CC[C@H]3[C@H](CO)Nc4ccc(-c5ccccc5F)cc4[C@H]32)cc1	none (no result: SUMO Mot1 rescue)
COc1ccc(C#Cc2ccc3c(c2)O[C@@H](CN(C)C(=O)Nc2cccc(OC)c2)[C@@H](C)CN([C@@H](C)CO)S3(=O)=O)cc1	none (no result: SUMO Mot1 rescue)
N#CC1CN(Cc2ccccc2)CN(Cc2ccccc2)C1	none (no result: Cneo AK release, C2C12 statin)
C[C@@H]1CN([C@@H](C)CO)C(=O)Cc2cc(NC(=O)NC3CCCCC3)ccc2O[C@H]1CN(C)S(=O)(=O)c1ccccc1	none (no result: SUMO Mot1 rescue)
CNC[C@@H]1Oc2c(NS(=O)(=O)c3ccc(Cl)cc3)cccc2C(=O)N([C@H](C)CO)C[C@H]1C	Cneo AK release 87.2 (no result: SUMO Mot1 rescue)
O=C(NC[C@H]1[C@H](c2ccccc2)[C@H](CO)N1CC1CCCC1)c1ccncc1	none (no result: SUMO Mot1 rescue)
O=C(C[C@H]1C[C@@H]2c3cc(NC(=O)NC4CCCCC4)ccc3O[C@@H]2[C@H](CO)O1)NCc1ccccn1	none (no result: SUMO Mot1 rescue)
CCCCCCCCC(NC(=O)c1ccc(C#N)cc1)C(=O)NCCC (centres undefined)	C2C12 statin 159
CC(C)NC(=O)Nc1ccc2c(c1)C(=O)N([C@H](C)CO)C[C@@H](C)[C@H](CN(C)S(=O)(=O)c1ccc(Cl)cc1)OCCCC[C@@H](C)O2	none (no result: SUMO Mot1 rescue, C2C12 statin)
COc1ccc(NC(=O)N(C)C[C@@H]2Oc3ccc(NS(=O)(=O)c4c(C)noc4C)cc3C(=O)N([C@@H](C)CO)C[C@@H]2C)cc1	none (no result: SUMO Mot1 rescue)
CCOC(=O)c1ccc(-c2c(C(=O)OCC)oc3cc(O)c(CC)cc3c2=O)o1	C2C12 statin 100
CO[C@@H]1CN(C)C(=O)c2cc(NC(=O)C3CCC3)ccc2OC[C@@H](C)N(Cc2ccncc2)C[C@H]1C	none (no result: SUMO Mot1 rescue)
COc1ccc(NC(=O)Nc2ccc3c(c2)CC(=O)N([C@@H](C)CO)C[C@@H](C)[C@H](CN(C)S(=O)(=O)c2c(C)noc2C)O3)cc1	none (no result: SUMO Mot1 rescue)
CC=Cc1ccc2n(c1=O)C[C@H]1[C@H](CO)[C@@H](C(=O)N3CCc4ccccc4C3)N(C(=O)C3CC3)[C@@H]21 (mixture of isomers)	Cneo AK release 90.1 (no result: SUMO Mot1 rescue)
CC(C)NC(=O)N[C@H]1CC[C@@H](CCNC(=O)C2CC2)O[C@@H]1CO	Cneo AK release 93.2 (no result: SUMO Mot1 rescue)
C[C@@H]1CN([C@H](C)CO)C(=O)c2cc(NS(=O)(=O)c3ccc(Cl)cc3)ccc2O[C@@H](C)CCCCO[C@H]1CN(C)Cc1ccc2c(c1)OCO2	none (no result: SUMO Mot1 rescue, C2C12 statin)
O=C(C[C@H]1CC[C@@H](NC(=O)NC2CCCCC2)[C@@H](CO)O1)NCc1ccc(F)cc1	none (no result: SUMO Mot1 rescue)
CO[C@@H](CN(C)C(=O)c1ccccc1F)[C@@H](C)CN([C@@H](C)CO)S(=O)(=O)c1ccc(Cl)cc1	none (no result: SUMO Mot1 rescue)
COc1cc(OC)c(NC(=O)CCNS(=O)(=O)c2cc(Br)cnc2N)cc1Cl	C2C12 statin 94
CCn1cc(C(c2ccccc2)C(C(C)=O)[N+](=O)[O-])c2ccccc21 (centres undefined)	none
COc1cccc(/C=N/NC(=O)CSc2nnc(C)n2-c2ccccc2)c1O	none (no result: SUMO Mot1 rescue)
CNC[C@H]1Oc2cc(-c3ccncc3)ccc2S(=O)(=O)N([C@@H](C)CO)C[C@H]1C	none (no result: SUMO Mot1 rescue)
C[C@H]1CN([C@@H](C)CO)C(=O)Cc2cc(NS(=O)(=O)c3ccc(F)cc3)ccc2O[C@@H]1CN(C)Cc1ccc(Cl)c(Cl)c1	C2C12 statin 69 (no result: SUMO Mot1 rescue, Cneo AK release)
C[C@H]1CN([C@@H](C)CO)C(=O)Cc2cc(NC(=O)Cc3cn(C)c4ccccc34)ccc2O[C@@H]1CN(C)Cc1ccc(-c2ccccc2)cc1	none (no result: SUMO Mot1 rescue, Cneo AK release)
CCC(=O)NCc1c(Cl)cccc1-n1cccc1	none (no result: Cneo AK release, C2C12 statin)
COc1ccc(OC)c(S(=O)(=O)Nc2ccccc2C)c1	C2C12 statin 100
COCC(=O)N[C@H]1C=C[C@@H](CC(=O)NCc2ccc(Cl)cc2)O[C@H]1CO	none (no result: SUMO Mot1 rescue, Cneo AK release)
Cc1onc(-c2ccccc2Cl)c1C(=O)Nc1nnc(-c2cccc([N+](=O)[O-])c2)s1	none
CC(=O)C[C@@H](O)CC(=O)[C@@H]1OC(=O)CCCCC/C=C/Cc2ccccc21	C2C12 statin 92
Cc1ccc(S(=O)(=O)N[C@@H]2C=C[C@H](CC(=O)O)O[C@H]2CO)cc1	none (no result: SUMO Mot1 rescue)
CCOc1ccc(CNc2ccc(CNc3ncn[nH]3)cc2)cc1	SUMO Mot1 rescue 342
C[C@@H](O)C#Cc1cnc2c(c1)C(=O)N([C@@H](C)CO)C[C@H](C)[C@H](CN(C)C(=O)Cc1ccccn1)O2	none (no result: SUMO Mot1 rescue)
O=[N+]([O-])c1ccc(Sc2cccc3cccnc23)c([N+](=O)[O-])c1	C2C12 statin 73.3
C[C@H](CO)NC(=O)[C@@H]1C[C@H]1[C@@H](NP(=O)(c1ccccc1)c1ccccc1)c1ccccc1	C2C12 statin 115.7
C[C@H]1CN([C@@H](C)CO)C(=O)c2cccc(NS(=O)(=O)c3ccc(Cl)cc3)c2O[C@H]1CN(C)Cc1ccc(-c2ccccc2)cc1	C2C12 statin inconclusive (no result: SUMO Mot1 rescue)
Oc1ccccc1/C=N/c1c(-c2ccco2)nc2ccccn12	C2C12 statin 102
COc1ccc(NC(=O)CN2CCN(S(=O)(=O)c3ccc(C(C)C)cc3)CC2)cc1OC	Cneo AK release 130
COc1ccc(S(=O)(=O)N2CCCN(CC(=O)Nc3ccccc3F)CC2)cc1	none
COc1ccc(NC(=O)N(C)C[C@@H]2OCCCC[C@@H](C)Oc3ccc(NC(=O)Nc4ccc5c(c4)OCO5)cc3C(=O)N([C@@H](C)CO)C[C@H]2C)cc1	Cneo AK release 88 (no result: SUMO Mot1 rescue)
O=C(O)C(C(=O)/C=C/c1ccco1)=C1SCCS1	C2C12 statin 68
CCS(=O)(=O)Nc1ccc2c(c1)C(=O)N(C)C[C@H](OC)[C@@H](C)CN(C(C)=O)[C@H](C)CO2	none (no result: SUMO Mot1 rescue)
O=C(CN1C(=O)NC2(CCCC2)C1=O)N1CCN(C(=O)c2ccco2)CC1	none
COc1ccc(NC(=O)N(C)C[C@@H]2Oc3ccc(NS(=O)(=O)c4ccc(OC)cc4)cc3C(=O)N([C@@H](C)CO)C[C@@H]2C)cc1	none (no result: SUMO Mot1 rescue)
Cc1ccc(NS(=O)(=O)c2ccc3c(c2)n(C)c(=O)n3C)c(C)c1	SUMO Mot1 rescue 355
COC(=O)C1CSc2[nH]c(=O)sc2C1c1ccc(OC)c(OC)c1 (centres undefined)	none
CN(C)S(=O)(=O)c1ccc(NC=C(C#N)C#N)cc1	Cneo AK release 138
Cc1ccnc(NC(c2ccccc2)c2ccc3cccnc3c2O)c1 (centres undefined)	none (no result: SUMO Mot1 rescue)
C[C@H]1CN([C@@H](C)CO)C(=O)Cc2cc(NC(=O)Cc3cn(C)c4ccccc34)ccc2O[C@@H]1CN(C)Cc1ccc(Cl)c(Cl)c1	C2C12 statin 142 (no result: SUMO Mot1 rescue)
COc1ccc(S(=O)(=O)Nc2ccc3c(c2)C(=O)N([C@@H](C)CO)C[C@@H](C)[C@H](CN(C)C(=O)c2ccccc2)OCCCC[C@@H](C)O3)cc1	C2C12 statin 113 (no result: SUMO Mot1 rescue)
CCCNC(=O)N1[C@H](CO)[C@H](c2ccc(C3=CCCC3)cc2)[C@H]1CNC(C)=O	none (no result: SUMO Mot1 rescue)
CC=Cc1ccc2n(c1=O)C[C@H]1[C@H](CO)[C@@H](C(=O)NCc3ccc4c(c3)OCO4)[C@@H]2N1C(=O)CC (mixture of isomers)	none (no result: SUMO Mot1 rescue)
CCOC(=O)c1oc2cc(O)c(CC)cc2c(=O)c1-c1cscn1	none
CCOC(=O)N1CCN(c2c(N3CCN(C(=O)OCC)CC3)c(=O)c2=O)CC1	none
